Laboratory results reported in ChEMBL document CHEMBL1909579, “New bioactive macrocyclic diterpenoids from Jatropha multifida” (Bioorg Med Chem Lett, 2011).
Converted amounts (≈) assume the structure as drawn.

Tests used:
[1] = Cytotoxicity against human MDA231 cells by MTT assay; format: functional, cell-based; conditions: MDA-MB-231
Outline: (§1)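 MTT read-out following Mosmann's method; IC50 for each cell line derived from four individual observations.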

[2] = tested on: HeLa; assay: Cytotoxicity against human HeLa cells by MTT assay; format: functional, cell-based; outline: as §1
[3] = tested on: Raoultella planticola; assay: Antimicrobial activity against Klebsiella planticola MTCC 530 by microtiter broth dilution method; format: functional
Outline: (§2)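 MIC determined by microtiter broth dilution, with neomycin as the reference control; each organism's value derived from four individual observations.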

[4] = tested on: Staphylococcus aureus; assay: Antimicrobial activity against Staphylococcus aureus MTCC 96 by microtiter broth dilution method; format: functional; outline: as §2
[5] = tested on: A549; assay: Cytotoxicity against human A549 cells by MTT assay; format: functional, cell-based; outline: as §1
[6] = tested on: Staphylococcus aureus; assay: Antimicrobial activity against Staphylococcus aureus MLS16 MTCC 96 by microtiter broth dilution method; format: functional; conditions: MLS16 MTCC 2940, in the assay text read “MTCC 2940” for “MTCC 96”; outline: as §2
[7] = tested on: MCF7; assay: Cytotoxicity against human MCF7 cells by MTT assay; format: functional, cell-based
Outline: (§3)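 MTT assay following Mosmann's method. Each IC50 was derived from four individual observations for each cell line.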

[8] = tested on: Bacillus subtilis; assay: Antimicrobial activity against Bacillus subtilis MTCC 121 by microtiter broth dilution method; format: functional; outline: as §2
[9] = tested on: Escherichia coli; assay: Antimicrobial activity against Escherichia coli MTCC 739 by microtiter broth dilution method; format: functional; outline: as §2
[10] = Cytotoxicity against mouse Neuro2a cells by MTT assay; format: functional, cell-based; conditions: N2a; outline: as §3
[11] = tested on: Pseudomonas aeruginosa; assay: Antimicrobial activity against Pseudomonas aeruginosa MTCC 2453 by microtiter broth dilution method; format: functional; outline: as §2

SMILES | IC50 [1] | IC50 [2] | MIC [3] | MIC [4] | IC50 [5] | MIC [6] | IC50 [7] | MIC [8] | MIC [9] | IC50 [10] | MIC [11]
COc1cccc2c1C(=O)c1c(O)c3c(c(O)c1C2=O)C[C@@](O)(C(=O)CO)C[C@@H]3O[C@H]1C[C@H](N)[C@H](O)[C@H](C)O1 [DOXORUBICIN] | < 1 µM | < 1 µM | – | – | – | – | – | – | – | – | –
C[C@H]1C[C@@H]2[C@H](CC[C@](C)(O)/C=C3\[C@H](O)[C@@H](C)C[C@@]3(O)C1=O)C2(C)C [MULTIFIDANOL] | 7.04 µM | 15.4 µM | 9.37 µg/mL (≈ 27.8 µM) | 18.8 µg/mL (≈ 55.7 µM) | 6.27 µM | 18.8 µg/mL (≈ 55.7 µM) | 6.39 µM | 4.68 µg/mL (≈ 13.9 µM) | 4.68 µg/mL (≈ 13.9 µM) | 6.35 µM | 9.37 µg/mL (≈ 27.8 µM)
CC1=C[C@@]2(O)C(=O)[C@@H](C)C[C@@H]3[C@H](CC[C@](C)(O)/C=C/2[C@@H]1O)C3(C)C [MULTIFIDENOL] | 5.39 µM | 7.56 µM | – | 4.68 µg/mL (≈ 14 µM) | 12.5 µM | 4.68 µg/mL (≈ 14 µM) | 8.57 µM | – | – | 5.6 µM | –
